Reference: ChEMBL document CHEMBL1125291, “New 8-(trifluoromethyl)-substituted quinolones. The benefits of the 8-fluoro group with reduced phototoxic risk” (1992)
Values after ≈ are worked out from the molar mass of the structure shown.

How the values were obtained:
Klebsiella pneumoniae = test: Minimum inhibitory concentration (MIC) against gram negative bacteria Klebsiella pneumoniae MGH-2.; assay type: functional; conditions: Klebsiella pneumoniae; read-out: MIC
How it was run: (§1)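 MICs were determined by standard broth microtitration against 11 Gram-positive and Gram-negative organisms, in µg/mL. Values come from duplicate or triplicate experiments and are accurate to ±50%.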

Staphylococcus aureus [1] = test: Minimum inhibitory concentration (MIC) against gram positive bacteria Staphylococcus aureus UC-76.; assay type: functional; conditions: Staphylococcus aureus; read-out: MIC; how it was run: as §1
Pseudomonas aeruginosa [2] = test: Minimum inhibitory concentration (MIC) against gram negative bacteria Pseudomonas aeruginosa UI-18.; assay type: functional; conditions: Pseudomonas aeruginosa; read-out: MIC; how it was run: as §1
Escherichia coli [3] = test: In vivo efficacy in mouse protection test in Escherichia coli Vogel administered by subcutaneous injection.; assay type: functional; conditions: Escherichia coli, sc; read-out: PD50
How it was run: (§2)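 Acute lethal systemic infections in female Charles River CD-1 mice. A single dose was given at challenge, orally by gavage or by subcutaneous injection. PD50 (median protective dose, mg/kg) was determined.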

Streptococcus pyogenes [4] = test: In vivo efficacy (orally) against Streptococcus pyogenes C-203 in mouse protection test; assay type: functional; conditions: Streptococcus pyogenes, po; read-out: PD50; how it was run: as §2
Streptococcus pyogenes [5] = test: In vivo efficacy (s.c.) against Streptococcus pyogenes C-203 in mouse protection test; assay type: functional; conditions: Streptococcus pyogenes, sc; read-out: PD50; how it was run: as §2
Mus musculus [6] = species: Mus musculus; test: Dose required to induce phototoxic reaction in 50% of mice by probit method at different dosage forms.; assay type: functional
Staphylococcus aureus [7] = test: Minimum inhibitory concentration (MIC) against gram positive bacteria Staphylococcus aureus H-228.; assay type: functional; conditions: Staphylococcus aureus; read-out: MIC; how it was run: as §1
Escherichia coli [8] = test: Minimum inhibitory concentration (MIC) against gram negative bacteria Escherichia coli Vogel.; assay type: functional; conditions: Escherichia coli; read-out: MIC; how it was run: as §1
Escherichia coli [9] = test: Minimum inhibitory concentration (MIC) against gram negative bacteria Escherichia coli H-560.; assay type: functional; conditions: Escherichia coli; read-out: MIC; how it was run: as §1
Mus musculus [10] = species: Mus musculus; test: Dose which has no effect to induce phototoxic reaction in 50% of mice by probit method.; assay type: functional
Mus musculus [11] = species: Mus musculus; test: Number of mice which show positive phototoxic reaction in 5 mice; assay type: functional
Escherichia coli [12] = test: In vivo efficacy in mouse protection test in Escherichia coli Vogel dose administered orally by gavage.; assay type: functional; conditions: Escherichia coli, po; read-out: PD50; how it was run: as §2
Enterococcus faecalis = test: Minimum inhibitory concentration (MIC) against gram positive bacteria Streptococcus faecalis MGH-2.; assay type: functional; conditions: Enterococcus faecalis; read-out: MIC; how it was run: as §1
[13] = Minimum inhibitory concentration (MIC) against gram negative bacteria Prot. rettgeri M-1771.; assay type: functional, Providencia rettgeri; conditions: Providencia rettgeri; read-out: MIC; how it was run: as §1
Streptococcus pyogenes [14] = test: Minimum inhibitory concentration (MIC) against gram positive bacteria Streptococcus pyogenes C-203.; assay type: functional; conditions: Streptococcus pyogenes; read-out: MIC; how it was run: as §1
Streptococcus pneumoniae [15] = test: Minimum inhibitory concentration (MIC) against gram positive bacteria Streptococcus pneumoniae SV-1.; assay type: functional; conditions: Streptococcus pneumoniae; read-out: MIC; how it was run: as §1
Enterobacter cloacae = test: Minimum inhibitory concentration (MIC) against gram negative bacteria Enterobacter cloacae MA-2646.; assay type: functional
Mus musculus [16] = species: Mus musculus; test: Days of the first positive reaction in […] mice.; assay type: functional
How it was run: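 Phototoxic skin reaction test in depilated female CD-1 mice. A single oral dose (gavage) or subcutaneous dose was given, followed 1 h later by 3 h of UVA exposure (320–400 nm). The regimen was repeated for up to 4 consecutive days, with initial doses of 30, 100 and 300 mg/kg. PTD50 was derived by the probit method. The first day of positive reaction and the no-effect dose were taken from the raw data.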

Mus musculus [17] = test: Maximum tolerance dose was measured for phototoxic skin reaction by po administration; assay type: functional
Streptococcus pneumoniae [18] = test: In vivo efficacy (s.c.) against Streptococcus pneumoniae SV-1 in mouse protection test; assay type: functional; conditions: Streptococcus pneumoniae, sc; read-out: PD50; how it was run: as §2
Pseudomonas aeruginosa [19] = test: In vivo efficacy (s.c.) against Pseudomonas aeruginosa in mouse protection test; assay type: functional; conditions: Pseudomonas aeruginosa, sc; read-out: PD50; how it was run: as §2
Streptococcus pneumoniae [20] = test: In vivo efficacy (orally) against Streptococcus pneumoniae SV-1 in mouse protection test; assay type: functional; conditions: Streptococcus pneumoniae, po; read-out: PD50; how it was run: as §2
Pseudomonas aeruginosa [21] = test: In vivo efficacy (orally) against Pseudomonas aeruginosa in mouse protection test; assay type: functional; conditions: Pseudomonas aeruginosa, po; read-out: PD50; how it was run: as §2

SMILES	MIC (Klebsiella pneumoniae) [µg/mL]	MIC (Staphylococcus aureus [1]) [µg/mL]	MIC (Pseudomonas aeruginosa [2]) [µg/mL]	ED50 (Escherichia coli [3]) [mg/kg]	ED50 (Streptococcus pyogenes [4]) [mg/kg]	ED50 (Streptococcus pyogenes [5]) [mg/kg]	PTD50 (Mus musculus [6]) [mg/kg]	MIC (Staphylococcus aureus [7]) [µg/mL]	MIC (Escherichia coli [8]) [µg/mL]	MIC (Escherichia coli [9]) [µg/mL]	No effect dose (Mus musculus [10]) [mg/kg]	No. of pos rxns (Mus musculus [11])	ED50 (Escherichia coli [12]) [mg/kg]	MIC (Enterococcus faecalis) [µg/mL]	MIC [13] [µg/mL]	MIC (Streptococcus pyogenes [14]) [µg/mL]	MIC (Streptococcus pneumoniae [15]) [µg/mL]	MIC (Enterobacter cloacae) [µg/mL]	Day of first positve reaction (Mus musculus [16])	MTD (Mus musculus [17]) [mg/kg]	other results
C[C@@H]1CN(c2cc3c(cc2F)c(=O)c(C(=O)O)cn3C2CC2)CCN1	0.05 (≈ 0.145 µM)	0.1 (≈ 0.29 µM)	0.4 (≈ 1.16 µM)	0.4	39	12	>100	0.4 (≈ 1.16 µM)	0.025 (≈ 0.0724 µM)	0.025 (≈ 0.0724 µM)	100	1	1.2	0.4 (≈ 1.16 µM)	0.1 (≈ 0.29 µM)	0.2 (≈ 0.579 µM)	0.2 (≈ 0.579 µM)	0.025 (≈ 0.0724 µM)	0	100	
NC1CCN(c2c(F)cc3c(=O)c(C(=O)O)cn(C4CC4)c3c2C(F)(F)F)C1 (configuration not stated)	0.2 (≈ 0.501 µM)	0.05 (≈ 0.125 µM)	1.6 (≈ 4.01 µM)	1.4	32	26	>300	0.1 (≈ 0.25 µM)	0.05 (≈ 0.125 µM)	0.025 (≈ 0.0626 µM)	300	0	2.9	0.4 (≈ 1 µM)	0.4 (≈ 1 µM)	0.4 (≈ 1 µM)	0.4 (≈ 1 µM)	0.05 (≈ 0.125 µM)	0	300	ED50 (Streptococcus pneumoniae [18]): 26 mg/kg; ED50 (Pseudomonas aeruginosa [19]): 23 mg/kg; ED50 (Streptococcus pneumoniae [20]): 25 mg/kg; ED50 (Pseudomonas aeruginosa [21]): 53 mg/kg
CCn1cc(C(=O)O)c(=O)c2cc(F)c(N3CCN(C)CC3)cc21 [PEFLOXACIN]	0.05 (≈ 0.15 µM)	0.1 (≈ 0.3 µM)	0.4 (≈ 1.2 µM)	2	110	94	265	0.2 (≈ 0.6 µM)	0.025 (≈ 0.075 µM)	0.1 (≈ 0.3 µM)	>172	2	3	0.8 (≈ 2.4 µM)	0.05 (≈ 0.15 µM)	0.8 (≈ 2.4 µM)	0.8 (≈ 2.4 µM)		4	300	ED50 (Streptococcus pneumoniae [18]): 96 mg/kg; ED50 (Pseudomonas aeruginosa [19]): 26 mg/kg; ED50 (Streptococcus pneumoniae [20]): > 200 mg/kg; ED50 (Pseudomonas aeruginosa [21]): 38 mg/kg
CC1(CN)CCN(c2cc3c(cc2F)c(=O)c(C(=O)O)cn3C2CC2)C1 (configuration not stated)	0.2 (≈ 0.556 µM)	0.013 (≈ 0.0362 µM)	1.6 (≈ 4.45 µM)	1.7			>100	0.1 (≈ 0.278 µM)	0.025 (≈ 0.0696 µM)	0.025 (≈ 0.0696 µM)	100	0	26	0.05 (≈ 0.139 µM)	0.4 (≈ 1.11 µM)	0.003 (≈ 0.00835 µM)	0.003 (≈ 0.00835 µM)	0.05 (≈ 0.139 µM)	0	100	ED50 (Streptococcus pneumoniae [18]): 0.45 mg/kg; ED50 (Streptococcus pneumoniae [20]): 12 mg/kg
CC1(CN)CCN(c2c(F)cc3c(=O)c(C(=O)O)cn(C4CC4)c3c2C(F)(F)F)C1 (configuration not stated)	0.4 (≈ 0.936 µM)	0.013 (≈ 0.0304 µM)	3.1 (≈ 7.25 µM)	3.1			>100	0.05 (≈ 0.117 µM)	0.2 (≈ 0.468 µM)	0.1 (≈ 0.234 µM)	100	0	8.5	0.2 (≈ 0.468 µM)	0.8 (≈ 1.87 µM)	0.05 (≈ 0.117 µM)	0.05 (≈ 0.117 µM)	0.2 (≈ 0.468 µM)	0	100	ED50 (Streptococcus pneumoniae [18]): 0.4 mg/kg; ED50 (Streptococcus pneumoniae [20]): 1.1 mg/kg
C[C@@H]1CN(c2c(F)cc3c(=O)c(C(=O)O)cn(C4CC4)c3c2C(F)(F)F)CCN1	0.4 (≈ 0.968 µM)	0.2 (≈ 0.484 µM)	3.1 (≈ 7.5 µM)	1.4	23	21	>100	0.4 (≈ 0.968 µM)	0.1 (≈ 0.242 µM)	0.05 (≈ 0.121 µM)	100	0	1.6	0.8 (≈ 1.94 µM)	0.8 (≈ 1.94 µM)	0.8 (≈ 1.94 µM)	0.8 (≈ 1.94 µM)	0.2 (≈ 0.484 µM)	0	100	
